From ChEMBL document CHEMBL1137569, “Pharmacomodulations around the 4-oxo-1,4-dihydroquinoline-3-carboxamides, a class of potent CB2-selective cannabinoid receptor ligands: consequences in receptor affinity and functionality” (J Med Chem, 2007)

How the values were obtained:
Cannabinoid receptor 2 [1] = molecular target: T1, Cannabinoid receptor 2 (Homo sapiens, UniProt P34972); assay: Displacement of [3H]CP-55940 from human CB2 receptor expressed in CHO cells; format: cell-based; design: concentration or dose not given beside the values
Procedure, shortened: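 Competitive radioligand binding on membranes from CHO cells expressing hCB2, with [3H]-CP-55,940 as tracer. Compounds were first screened at 10 µM. Ki at CB2 was then determined for those displacing more than 60% of specific binding.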

Cannabinoid receptor 2 [2] = molecular target: T1, Cannabinoid receptor 2; assay: Inhibition of human CB2 receptor expressed in CHO cells; format: cell-based
Cannabinoid receptor 2 [3] = molecular target: T1, Cannabinoid receptor 2; assay: Activity at human CB2 receptor expressed in CHO cells assessed as stimulated [35S]GTP-gamma-S binding relative to control; format: functional, cell-based; design: concentration or dose not given beside the values

T1 sequence (P34972 whole entry): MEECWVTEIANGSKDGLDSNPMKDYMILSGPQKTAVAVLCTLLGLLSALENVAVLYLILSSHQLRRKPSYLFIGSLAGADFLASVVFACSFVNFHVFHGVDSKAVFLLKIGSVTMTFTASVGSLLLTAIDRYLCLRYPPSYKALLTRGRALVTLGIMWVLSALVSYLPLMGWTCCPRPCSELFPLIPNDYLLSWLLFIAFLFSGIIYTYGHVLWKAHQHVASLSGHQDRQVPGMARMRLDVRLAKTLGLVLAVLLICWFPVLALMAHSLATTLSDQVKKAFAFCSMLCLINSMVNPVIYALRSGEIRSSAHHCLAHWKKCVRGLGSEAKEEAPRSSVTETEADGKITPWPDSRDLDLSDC

SMILES	Activity (Cannabinoid receptor 2 [1])	Ki (Cannabinoid receptor 2 [2])	Activity (Cannabinoid receptor 2 [3])
CCCCCn1cc(C(=O)NC23CC4CC(C)(CC(C)(C4)C2)C3)c(=O)c2ccc(Cl)cc21	106%	5.3 nM	51.6%
CCCCCn1cc(C(=O)c2ccc3ccccc3c2)c(=O)c2ccccc21	74.3%	1290 nM	–
CCCCCn1cc(C(=O)NC(C)C23CC4CC(CC(C4)C2)C3)c(=O)c2ccc(Cl)cc21 (racemic) [listing 1 of 2 here]	–	41.1 nM	–
CCCCCn1cc(C(=O)NC23CC4CC(C)(CC(C)(C4)C2)C3)c(=O)c2cnccc21	95%	30.9 nM	136%
CCCCCn1cc(C(=O)NC(C)C23CC4CC(CC(C4)C2)C3)c(=O)c2ccc(Cl)cc21 (racemic) [listing 2 of 2 here]	102%	–	56.3%
CCCCCn1cc(CNC23CC4CC(CC(C4)C2)C3)c(=O)c2ccccc21	81.3%	1670 nM	–
CCCCCn1cc(NC(=O)C23CC4CC(CC(C4)C2)C3)c(=O)c2ccccc21	99.9%	25.5 nM	120%
CC12CC3CC(C)(C1)CC(NC(=O)c1cn(Cc4ccc(Br)cc4)c4ccccc4c1=O)(C3)C2	30.5%	–	–
CCCCCn1c(C)c(C(=O)NC23CC4CC(C)(CC(C)(C4)C2)C3)c(=O)c2ccccc21	96.7%	200 nM	128%
CCCCCn1cc(C(=O)NC2CCCc3ccccc32)c(=O)c2cc(Cl)ccc21 (racemic) [listing 1 of 2 here]	98.2%	–	98.5%
O=C(c1cn(Cc2ccc(Br)cc2)c2ccccc2c1=O)c1cccc2ccccc12	93.7%	966 nM	–
O=C(NCCc1ccccc1)c1cn(CCN2CCOCC2)c2ccccc2c1=O	46.7%	–	–
CCCCCn1cc(C(=O)NC(C)C23CC4CC(CC(C4)C2)C3)c(=O)c2cc(Cl)ccc21 (racemic) [listing 1 of 2 here]	–	222 nM	–
CCCCCn1c(C)c(C(=O)NCCc2ccccc2)c(=O)c2ccccc21	57.3%	–	–
O=C(c1cn(Cc2ccc(Cl)cc2)c2ccccc2c1=O)c1cccc2ccccc12	96.5%	1120 nM	–
CCCCCn1cc(C(=O)NC(C)C23CC4CC(CC(C4)C2)C3)c(=O)c2ccc(Cl)cc21 (single isomer, unassigned; (+)) [listing 1 of 2 here]	92.9%	–	42.7%
CCCCn1cc(C(=O)c2cccc3ccccc23)c(=O)c2ccccc21	77.7%	1550 nM	–
O=C(c1cn(CCc2ccccc2)c2ccccc2c1=O)c1cccc2ccccc12	56.8%	–	–
CCCCCn1cc(C(=O)NC(C)C23CC4CC(CC(C4)C2)C3)c(=O)c2cc(Cl)ccc21 (single isomer, unassigned; (+)) [listing 1 of 2 here]	97.2%	–	76.7%
CCCCCn1cc(C(=O)NC(C)C23CC4CC(CC(C4)C2)C3)c(=O)c2ccccc21 (stereo in doubt; 24) [listing 1 of 2 here]	–	14 nM	–
CCCCCn1cc(C(=O)c2ccc3c(c2)COC3)c(=O)c2ccccc21	70.2%	> 2000 nM	–

SMILES	Activity (Cannabinoid receptor 2 [1])	Ki (Cannabinoid receptor 2 [2])	Activity (Cannabinoid receptor 2 [3])
CCCCCCn1cc(C(=O)c2ccc(OC)cc2)c(=O)c2ccccc21	68.8%	> 2000 nM	–
CCCCCn1cc(CNCCc2ccccc2)c(=O)c2ccccc21	25.9%	> 4000 nM	–
O=C(c1cn(CCC2CCCCC2)c2ccccc2c1=O)c1cccc2ccccc12	78.5%	1670 nM	–
CCCCCn1cc(C(=O)NC(C)C23CC4CC(CC(C4)C2)C3)c(=O)c2ccccc21 (racemic) [listing 1 of 2 here]	99.1%	–	156%
CCCCCn1cc(C(=O)NC(C)C23CC4CC(CC(C4)C2)C3)c(=O)c2ccc(Cl)cc21 (single isomer, unassigned; (-)) [listing 1 of 2 here]	102%	–	53.5%
O=C(c1cn(CCCc2ccccc2)c2ccccc2c1=O)c1cccc2ccccc12	80.4%	> 2000 nM	–
CCCCCn1c(C)c(C(=O)NC(C)c2cccc3ccccc23)c(=O)c2ccccc21 (single isomer, unassigned; (-))	70.4%	> 3000 nM	–
CCCCCn1cc(C(=O)NC(C)C23CC4CC(CC(C4)C2)C3)c(=O)c2ccccc21 (racemic) [listing 2 of 2 here]	–	28.5 nM	–
CCCCn1cc(C(=O)c2ccc(OC)cc2)c(=O)c2ccccc21	< 10%	–	–
CCCCCn1cc(C(=O)NC(C)C23CC4CC(CC(C4)C2)C3)c(=O)c2cc(Cl)ccc21 (racemic) [listing 2 of 2 here]	81.8%	–	97.3%
CCCCCn1cc(C(=O)NC(C)C23CC4CC(CC(C4)C2)C3)c(=O)c2ccccc21 (stereo in doubt; 24) [listing 2 of 2 here]	101%	–	175%
CCCCCn1cc(C(=O)c2ccccc2)c(=O)c2ccccc21	94.5%	446 nM	–
CCCCCn1cc(C(=O)NC2CCCc3ccccc32)c(=O)c2ccccc21 (single isomer, unassigned; (+)) [listing 1 of 2 here]	–	41.7 nM	–
CCCCCn1cc(CNCC2CCCc3ccccc32)c(=O)c2ccccc21 (racemic)	63.9%	> 4000 nM	–
CCCCCn1cc(C(=O)NC2CCCc3ccccc32)c(=O)c2cc(Cl)ccc21 (single isomer, unassigned; (+)) [listing 1 of 2 here]	92.8%	–	124%
CCCCCn1cc(C(=O)c2ccc(OC)cc2)c(=O)c2ccccc21	46.9%	–	–
CCCCCn1cc(C(=O)NC(C)C23CC4CC(CC(C4)C2)C3)c(=O)c2ccc(Cl)cc21 (single isomer, unassigned; (-)) [listing 2 of 2 here]	–	26.1 nM	–
O=C(c1cn(Cc2ccccc2)c2ccccc2c1=O)c1cccc2ccccc12	100%	656 nM	–
CCCCCn1cc(C(=O)NC(C)C23CC4CC(CC(C4)C2)C3)c(=O)c2cc(Cl)ccc21 (single isomer, unassigned; (-)) [listing 1 of 2 here]	87.7%	–	86.1%
CCCCCn1cc(C(=O)NC2CCCc3ccccc32)c(=O)c2ccccc21 (single isomer, unassigned; (+)) [listing 2 of 2 here]	–	–	183%
CCCCCn1c(C)c(C(=O)NC(C)c2ccc3ccccc3c2)c(=O)c2ccccc21 (single isomer, unassigned; (-))	62.6%	> 2000 nM	–

SMILES	Activity (Cannabinoid receptor 2 [1])	Ki (Cannabinoid receptor 2 [2])	Activity (Cannabinoid receptor 2 [3])
CCCC(C)(C)c1ccc2c(c1)OC(C)(C)[C@@H]1CC=C(C)C[C@@H]21	–	–	201%
CCCCCCn1cc(C(=O)c2cccc3ccccc23)c(=O)c2ccccc21	89.5%	582 nM	–
O=C(c1cn(CCN2CCOCC2)c2ccccc2c1=O)c1cccc2ccccc12	46.1%	–	–
CCCCCn1cc(C(=O)NC(C)C23CC4CC(CC(C4)C2)C3)c(=O)c2ccccc21 (single isomer, unassigned; (+)) [listing 1 of 2 here]	64.3%	–	172%
CC12CC3CC(C)(C1)CC(NC(=O)c1cn(Cc4ccc(Cl)cc4)c4ccccc4c1=O)(C3)C2	48.1%	–	–
CC(NC(=O)c1cn(CCN2CCOCC2)c2ccccc2c1=O)c1ccccc1 (single isomer, unassigned; (-))	66.5%	< 2000 nM	–
CCCCCn1cc(C(=O)NC(C)C23CC4CC(CC(C4)C2)C3)c(=O)c2cc(Cl)ccc21 (single isomer, unassigned; (+)) [listing 2 of 2 here]	–	144 nM	–
CCCCCCC(C)(C)c1ccc(C2CC(O)CC[C@H]2CCCO)c(O)c1 (single isomer, unassigned)	–	–	230%
CCCCCn1cc(C(=O)NC2CCCc3ccccc32)c(=O)c2ccccc21 (single isomer, unassigned; (-)) [listing 1 of 2 here]	–	1010 nM	–
O=C(c1c[nH]c2ccccc2c1=O)c1cccc2ccccc12	31%	–	–
CCCCCn1cc(C(=O)NC2CCCc3ccccc32)c(=O)c2cc(Cl)ccc21 (single isomer, unassigned; (+)) [listing 2 of 2 here]	–	121 nM	–
CCCCCn1cc(C(=O)NC2CCCc3ccccc32)c(=O)c2ccccc21 (single isomer, unassigned; (-)) [listing 2 of 2 here]	90.9%	–	–
CCCCCn1cc(C(=O)NC(C)C23CC4CC(CC(C4)C2)C3)c(=O)c2cc(Cl)ccc21 (single isomer, unassigned; (-)) [listing 2 of 2 here]	–	235 nM	–
CCCCCn1cc(C(=O)NC(C)C23CC4CC(CC(C4)C2)C3)c(=O)c2ccc(Cl)cc21 (single isomer, unassigned; (+)) [listing 2 of 2 here]	–	265 nM	–
O=C(NC12CC3CC(CC(C3)C1)C2)c1cn(CCN2CCOCC2)c2ccccc2c1=O	101%	152 nM	–
CCCCCn1cc(C(=O)c2c3ccccc3cc3ccccc23)c(=O)c2ccccc21	76.5%	1500 nM	–
CCCCCn1cc(C(=O)c2ccc3cc(OC)ccc3c2)c(=O)c2ccccc21	44.1%	–	–
CCCCCn1cc(C(=O)NC(C)C23CC4CC(CC(C4)C2)C3)c(=O)c2ccccc21 (single isomer, unassigned; (+)) [listing 2 of 2 here]	–	202 nM	–
CC12CC3CC(C)(C1)CC(NC(=O)c1cn(CCC4CCCCC4)c4ccccc4c1=O)(C3)C2	38.8%	–	157%
CCCCCn1cc(C(=O)NC2CCCc3ccccc32)c(=O)c2cc(Cl)ccc21 (racemic) [listing 2 of 2 here]	–	506 nM	–
